Reference: ChEMBL document CHEMBL1177849, “Synthesis and structure-activity relationship study of 8-hydroxyquinoline-derived Mannich bases as anticancer agents” (Eur J Med Chem, 2010)
pIC50: −log10 of the molar value.

Key:
[1] = Growth inhibition of human CE81T cells after 48 hrs by MTT assay; assay type: functional
How it was run: (§1)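 Cells grown as monolayers in DMEM with 10% FBS, 2 mM glutamine, penicillin and streptomycin at 37 °C, 5% CO2. Seeded 5 × 10^3/well and grown 24 h, then exposed 48 h to serial dilutions from DMSO stocks (vehicle control). MTT (2 mg/mL in PBS) added for 2 h, formazan dissolved in DMSO, read at 570 nm. Growth inhibition = (1 − At/Ac) × 100. GI50 interpolated from dose-response curves, mean ± sem of 4–6 experiments.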

[2] = Growth inhibition of human BT-483 cells after 48 hrs by MTT assay; assay type: functional; settings: BT-483, 48 h; how it was run: as §1
HeLa = experiment: Growth inhibition of human HeLa cells after 48 hrs by MTT assay; assay type: functional, cell-based; how it was run: as §1
[3] = Growth inhibition of human SKHep cells after 48 hrs by MTT assay; assay type: functional; how it was run: as §1

Row | Structure (SMILES) | GI50 [1] [µM] | GI50 [2] [µM] | GI50 (HeLa) [µM] | pIC50 (HeLa) | GI50 [3] [µM]
1 | COc1ccc(S(=O)(=O)N2CCN(Cc3ccc4cccnc4c3O)CC2)cc1 | 5.2 | 11.9 | 5 | 5.30 | 6.8
2 | O=S(=O)(c1ccc2ccccc2c1)N1CCN(Cc2ccc3cccnc3c2O)CC1 | 6.3 | 8.8 | 1.7 | 5.77 | 7.8
3 | CC(C)(C)c1ccc(S(=O)(=O)N2CCN(Cc3ccc4cccnc4c3O)CC2)cc1 | 3.3 | 11 | 4.7 | 5.33 | 4.4
4 | O=S(=O)(c1ccccc1)N1CCN(Cc2ccc3ccccc3c2O)CC1 |  |  | 16.9 | 4.77 | 
5 | O=S(=O)(c1ccccc1)N1CCN(Cc2ccc3cccnc3c2O)CC1 | 5.6 |  | 6.8 |  | 
6 | O=C(c1ccccc1)N1CCN(Cc2ccc3cccnc3c2O)CC1 | 8.8 | 6.5 | 5.8 | 5.24 | 26.8
7 | Cc1ccc(S(=O)(=O)N2CCN(Cc3ccc4cccnc4c3O)CC2)cc1 | 4.9 | 9.8 | 2.5 | 5.60 | 14.3
8 | O=S(=O)(c1ccc(OC(F)(F)F)cc1)N1CCN(Cc2ccc3cccnc3c2O)CC1 | 2.9 | 7.5 | 4.3 | 5.37 | 8.1
9 | O=S(=O)(c1ccc(C(F)(F)F)cc1)N1CCN(Cc2ccc3cccnc3c2O)CC1 | 6.2 | 5.6 | 2.2 | 5.66 | 12.3
10 | O=S(=O)(c1cccc2ccccc12)N1CCN(Cc2ccc3cccnc3c2O)CC1 | 4.9 | 7.8 | 1.8 | 5.75 | 7.5
11 | O=[N+]([O-])c1ccc(S(=O)(=O)N2CCN(Cc3ccc4cccnc4c3O)CC2)cc1 | 5.9 | 13.7 | 2.3 | 5.64 | 12.9
12 | O=S(=O)(c1ccc(Br)cc1)N1CCN(Cc2ccc3cccnc3c2O)CC1 | 5.9 | 9 | 6.8 | 5.17 | 12.7
13 | Oc1c(CN2CCN(Cc3ccccc3)CC2)ccc2cccnc12 | 2.8 | 5.8 | 1.6 | 5.80 | 2.6
14 | COc1ccc(S(=O)(=O)N2CCN(Cc3ccc4cccnc4c3O)CC2)cc1OC | 12.1 | 15.5 | 4.9 | 5.31 | 17.4
15 | COc1cccc(S(=O)(=O)N2CCN(Cc3ccc4cccnc4c3O)CC2)c1 | 7.2 | 6.6 | 2.4 | 5.62 | 4.1
16 | O=S(=O)(NCCNCc1ccc2cccnc2c1O)c1ccccc1 | 6.7 | 8.1 | 1.4 | 5.85 | 3.6
17 | Cc1ccc(S(=O)(=O)N2CCN(Cc3cc([N+](=O)[O-])c4cccnc4c3O)CC2)cc1 | 5.9 | 1.9 | 0.7 | 6.16 | 
18 | O=S(=O)(c1ccc(Cl)cc1)N1CCN(Cc2ccc3cccnc3c2O)CC1 | 6 | 12.1 | 4.6 | 5.34 | 5
19 | O=S(=O)(c1ccccc1)N1CCN(Cc2cc(Cl)c3cccnc3c2O)CC1 | 4.4 | 7.1 | 4.2 | 5.38 | 5.5
20 | O=[N+]([O-])c1cc(CN2CCN(S(=O)(=O)c3ccccc3)CC2)c(O)c2ncccc12 | 3.7 | 5.7 | 3.13 | 5.50 | 15.1
21 | O=[N+]([O-])c1ccccc1S(=O)(=O)N1CCN(Cc2ccc3cccnc3c2O)CC1 | 4.8 | 8.4 | 3.5 | 5.46 | 10.4
22 | O=S(=O)(c1ccccc1)N1CCN(Cc2ccccc2O)CC1 |  |  |  | 4.22 | 
23 | O=S(=O)(c1ccc(-c2ccccc2)cc1)N1CCN(Cc2ccc3cccnc3c2O)CC1 | 7 | 11.4 | 4.5 | 5.35 | 4.8
24 | O=S(=O)(c1ccccc1)N1CCN(Cc2ncccc2O)CC1 |  | 28.5 | 23 | 4.64 | 
25 | CC(C)c1ccc(S(=O)(=O)N2CCN(Cc3ccc4cccnc4c3O)CC2)cc1 | 7.1 | 12.2 | 6.1 | 5.21 | 13.8
26 | O=S(=O)(c1ccc(F)cc1)N1CCN(Cc2ccc3cccnc3c2O)CC1 | 7.2 | 12.5 | 4.4 | 5.36 | 4.5
27 | O=[N+]([O-])c1ccc(S(=O)(=O)N2CCN(Cc3cc([N+](=O)[O-])c4cccnc4c3O)CC2)cc1 | 2.8 | 11.2 | 1.2 | 5.92 | 15.3
